Results published in ChEMBL document CHEMBL3097999, “Synthesis and biological evaluation of novel substituted 1,3,4-thiadiazole and 2,6-di aryl substituted imidazo [2,1-b] [1,3,4] thiadiazole derivatives” (2014).

Assays:
Assay type in all cases: functional
Settings in all cases: read-out: DIZ
Aspergillus flavus [1] = assay: Antimicrobial activity against Aspergillus flavus at 1 mg/ml by well plate method
In short: (§1)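 Fungal well-plate diffusion against Candida albicans, Aspergillus flavus and Chrysosporium keratinophilum. Compounds in DMSO at 1 and 0.5 mg/mL, with fluconazole as the reference drug. Activity scored as the zone of inhibition.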

Pseudomonas aeruginosa [2] = assay: Antimicrobial activity against Pseudomonas aeruginosa at 1 mg/ml by well plate method
In short: (§2)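 Agar well-plate diffusion against E. coli, B. subtilis and P. aeruginosa. Test compounds dissolved in DMSO at 1 and 0.5 mg/mL and placed in wells. Streptomycin was the reference drug. Read-out is the zone of inhibition.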

[3] = tested on: Chrysosporium keratinophilum; assay: Antimicrobial activity against Chrysosporium keratinophilum at 1 mg/ml by well plate method; in short: as §1
[4] = tested on: Chrysosporium keratinophilum; assay: Antimicrobial activity against Chrysosporium keratinophilum at 0.5 mg/ml by well plate method; in short: as §1
Bacillus subtilis [5] = assay: Antimicrobial activity against Bacillus subtilis at 0.5 mg/ml by well plate method; in short: as §2
Escherichia coli [6] = assay: Antimicrobial activity against Escherichia coli at 1 mg/ml by well plate method; in short: as §2
Candida albicans [7] = assay: Antimicrobial activity against Candida albicans at 1 mg/ml by well plate method; in short: as §1
Aspergillus flavus [8] = assay: Antimicrobial activity against Aspergillus flavus at 0.5 mg/ml by well plate method; in short: as §1
Bacillus subtilis [9] = assay: Antimicrobial activity against Bacillus subtilis at 1 mg/ml by well plate method; in short: as §2
Escherichia coli [10] = assay: Antimicrobial activity against Escherichia coli at 0.5 mg/ml by well plate method; in short: as §2
Pseudomonas aeruginosa [11] = assay: Antimicrobial activity against Pseudomonas aeruginosa at 0.5 mg/ml by well plate method; in short: as §2
Candida albicans [12] = assay: Antimicrobial activity against Candida albicans at 0.5 mg/ml by well plate method; in short: as §1

| Compound | zone of inhibition at 1000 µg/mL (Aspergillus flavus [1]) [mm] | zone of inhibition at 1000 µg/mL (Pseudomonas aeruginosa [2]) [mm] | zone of inhibition at 1000 µg/mL [3] [mm] | zone of inhibition at 500 µg/mL [4] [mm] | zone of inhibition at 500 µg/mL (Bacillus subtilis [5]) [mm] | zone of inhibition at 1000 µg/mL (Escherichia coli [6]) [mm] | zone of inhibition at 1000 µg/mL (Candida albicans [7]) [mm] | zone of inhibition at 500 µg/mL (Aspergillus flavus [8]) [mm] | zone of inhibition at 1000 µg/mL (Bacillus subtilis [9]) [mm] | zone of inhibition at 500 µg/mL (Escherichia coli [10]) [mm] | zone of inhibition at 500 µg/mL (Pseudomonas aeruginosa [11]) [mm] | zone of inhibition at 500 µg/mL (Candida albicans [12]) [mm] |
| --- | --- | --- | --- | --- | --- | --- | --- | --- | --- | --- | --- | --- |
| CC(C)(C)C(=O)Nc1nnc(-c2ccc(NC3CCCCC3)c([N+](=O)[O-])c2)s1 | 7 | 9 | 6 | 4 | 6 | 10 | 9 | 5 | 8 | 8 | 7 | 7 |
| CC(C)(C)C(=O)Nc1nnc(-c2ccc(N3CCC(c4ccc(C(F)(F)F)cc4)CC3)c([N+](=O)[O-])c2)s1 | 8 | 7 | 7 | 5 | 5 | 8 | 7 | 5 | 7 | 5 | 6 | 4 |
| COc1ccc(-c2cn3nc(-c4ccc(NCC5CCCO5)c([N+](=O)[O-])c4)sc3n2)cc1 (stereo unspecified) | 9 | 13 | 8 | 6 | 8 | 13 | 7 | 6 | 10 | 10 | 9 | 5 |
| CCN(CC)c1ccc(-c2nn3cc(-c4ccc(OC)cc4)nc3s2)cc1[N+](=O)[O-] | 5 | 3 | 5 | 3 | 3 | 6 | 6 | 3 | 5 | 4 | 1 | 5 |
| CC(C)(C)C(=O)Nc1nnc(-c2ccc(Nc3ccc(F)cc3)c([N+](=O)[O-])c2)s1 | 3 | 6 | 5 | 4 | 3 | 7 | 4 | 2 | 5 | 5 | 4 | 2 |
| CN1CCN(c2ccc(-c3nnc(NC(=O)C(C)(C)C)s3)cc2[N+](=O)[O-])CC1 | 3 | 3 | 4 | 2 | 3 | 5 | 4 |  | 4 | 3 | 2 | 2 |
| COc1ccc(-c2cn3nc(-c4ccc(N5CCN(C)CC5)c([N+](=O)[O-])c4)sc3n2)cc1 |  | 5 |  |  | 3 | 6 |  |  | 5 | 4 | 3 |  |
| CC(C)(C)C(=O)Nc1nnc(-c2ccc(N3CCOCC3)c([N+](=O)[O-])c2)s1 | 5 | 13 | 4 | 2 | 9 | 12 | 5 | 2 | 11 | 10 | 10 | 3 |
| OC(Cn1cncn1)(Cn1cncn1)c1ccc(F)cc1F [FLUCONAZOLE] | 13 |  | 17 | 15 |  |  | 22 | 10 |  |  |  | 20 |
| CN[C@@H]1[C@H](O[C@H]2[C@H](O[C@H]3[C@H](O)[C@@H](O)[C@H](N=C(N)N)[C@@H](O)[C@@H]3N=C(N)N)O[C@@H](C)[C@]2(O)C=O)O[C@@H](CO)[C@H](O)[C@H]1O [STREPTOMYCIN] |  | 19 |  |  | 19 | 19 |  |  | 22 | 17 | 15 |  |
| COc1ccc(-c2cn3nc(-c4ccc(NC5CCCCC5)c([N+](=O)[O-])c4)sc3n2)cc1 | 8 | 9 | 7 | 5 | 7 | 11 | 9 | 6 | 10 | 9 | 7 | 7 |
| COc1ccc(-c2cn3nc(-c4ccc(N(C)C)c([N+](=O)[O-])c4)sc3n2)cc1 | 4 | 6 | 4 | 2 | 2 | 4 | 5 | 2 | 3 | 3 | 4 | 3 |
| CC(C)(C)C(=O)Nc1nnc(-c2ccc(NC3CCCC3)c([N+](=O)[O-])c2)s1 | 4 | 3 | 4 | 2 | 3 | 6 | 5 | 2 | 4 | 4 | 2 | 2 |
| CC(C)(C)C(=O)Nc1nnc(-c2ccc(N3CCCC3)c([N+](=O)[O-])c2)s1 | 6 | 6 | 5 | 3 | 1 | 5 | 6 | 4 | 3 | 3 | 4 | 5 |
| COc1ccc(-c2cn3nc(-c4ccc(N5CCCC5)c([N+](=O)[O-])c4)sc3n2)cc1 | 7 | 6 | 6 | 4 | 7 | 8 | 7 | 5 | 9 | 5 | 4 | 5 |
| COc1ccc(-c2cn3nc(-c4ccc(NCc5ccc(F)cc5F)c([N+](=O)[O-])c4)sc3n2)cc1 | 6 | 4 | 8 | 6 | 2 | 3 | 5 | 3 | 4 | 1 | 2 | 3 |
| CCCCNc1ccc(-c2nn3cc(-c4ccc(OC)cc4)nc3s2)cc1[N+](=O)[O-] | 2 | 7 | 3 | 1 | 4 | 5 | 3 |  | 6 | 3 | 5 | 2 |
| CC(C)(C)C(=O)Nc1nnc(-c2ccc(NCc3ccc(F)cc3F)c([N+](=O)[O-])c2)s1 | 6 | 4 | 7 | 5 | 2 | 5 | 5 | 4 | 4 | 3 | 2 | 3 |
